Experimental data pooled from the literature.
Lines come from different studies, so protocols differ.
Target: D(3) dopamine receptor (DRD3, Homo sapiens, UniProt P35462)

SMILES	observed	action	method	concentration	inhibition [%]
CC(C)N1CCC[C@H]1CNC(=O)c1cn(C2CCCC2)c(=O)c2c1c1ccccc1n2C	ligand displacement		radioligand	10 µM	26
N#CC1(c2ccccn2)CCN(Cc2cc(C(=O)O)c(=O)n3ccccc23)CC1	cell-free assay			10 µM	-7.39
c1ccc(C2(N3CCCCC3)CCCCC2)cc1	enzyme activity	inhibitor		10 µM	-9.9
COCc1c(-c2cc3cc(C)cc(OC)c3s2)c2c(N)ncnn2c1CN1CCNC(=O)C1	ligand displacement		radioligand	10 µM	29
C[C@H](C(=O)N[C@H]1COc2ccccc2[C@@H]1S(C)(=O)=O)c1ccc(F)cc1	cell-free assay			10 µM	6
O=C(Nc1cccnn1)N1CCN([C@@H]2CCOc3cc(C(F)(F)F)ccc32)CC1	cell-free assay			20 µM	9
c1ccc(C(NCCNC(c2ccccc2)c2ccccc2)c2ccccc2)cc1	cell-free assay			10 µM	77
CCc1ccc(OCC(=O)N2CCN(Cc3ccc4c(c3)OCO4)CC2)c(Br)c1	enzyme activity	inhibitor		10 µM	-4.8
CN(CCN1CCC(OC(=O)Nc2ccccc2-c2ccccc2)CC1)C(=O)c1ccc(CN2CCC(C(N)=O)CC2)cc1	ligand displacement		radioligand	1 µM	-4
CC(C)Cn1cnc2c(N)nc3ccccc3c21	ligand displacement		radioligand	10 µM	18
Cc1c(N2CCNCC2)nc2ccc(Br)cc2c1C(=O)NC[C@H](CCC(=O)O)c1ccccc1Cl	ligand displacement			10 µM	3.81
COc1ccc(S(=O)(=O)N2CCCCC2)cc1C	ligand displacement		radioligand	10 µM	< 30
COc1ccc(C(=O)NCc2cc(C(C)C)no2)cc1OC1CCN(C)CC1	ligand displacement		radioligand	10 µM	15
